Measured values from ChEMBL document CHEMBL1275449, “Potent in vitro antifungal activities of naturally occurring acetylenic acids” (Antimicrob Agents Chemother, 2008).
The source made the active and inactive calls.

How the values were obtained:
Cryptococcus neoformans [1] = experiment: Antifungal activity against Cryptococcus neoformans ATCC 90113 at 198.1 uM after 72 hrs by CLSI method; format: functional, organism-based
Candida parapsilosis = experiment: Antifungal activity against Candida parapsilosis ATCC 22019 at 198.1 uM after 48 hrs by CLSI method; format: functional, organism-based
In short: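 Yeast suspensions made from 3-5 colonies off 24-72 h SD agar plates in saline. They were diluted by OD630 standard curve in RPMI 1640 (0.2% dextrose, 0.03% glutamine, 0.165 M MOPS, pH 7.0) to 1.5 × 10³ CFU/ml. Twofold dilutions (11 concentrations, 20% DMSO-saline) run in duplicate. OD530 read before and after 35°C, 48 h. Line values are top test concentrations; no-growth endpoints give MIC/MFC.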

Candida albicans [2] = experiment: Antifungal activity against Candida albicans ATCC 32354 at 198.1 uM after 48 hrs by CLSI method; format: functional, organism-based
In short: (§1)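 Candida inocula came from 24–72-h SD agar colonies suspended in saline. They were diluted by OD630 standard curve into RPMI 1640 (0.2% dextrose, 0.03% glutamine, 0.165 M MOPS, pH 7.0) to 1.5 × 10³ CFU/ml. Compounds were run as 11 twofold dilutions in 20% DMSO-saline, in duplicate, at 35°C for 48 h, with OD530 read before and after. Percent growth at the top concentration, IC50, MIC, and MFC (SD agar plating) were derived.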

Candida albicans [3] = experiment: Antifungal activity against Candida albicans ATCC 90028 at 198.1 uM after 48 hrs by CLSI method; format: functional, organism-based; in short: as §1
Aspergillus flavus [4] = experiment: Antifungal activity against Aspergillus flavus ATCC 204304 at 187.7 uM after 48 hrs by CLSI method; format: functional, organism-based
Aspergillus fumigatus [5] = experiment: Antifungal activity against Aspergillus fumigatus ATCC 90906 at 187.7 uM after 48 hrs by CLSI method; format: functional, organism-based
Candida albicans [6] = experiment: Antifungal activity against Candida albicans ATCC 60193 at 187.7 uM after 48 hrs by CLSI method; format: functional, organism-based; in short: as §1
Candida albicans [7] = experiment: Antifungal activity against Fluconazole resistant Candida albicans isolate 1 at 187.7 uM after 48 hrs by CLSI method; format: functional, organism-based
In short: (§2)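 Candida in CLSI broth microdilution. Saline colony suspension set to 1.5 × 10³ CFU/ml (final) in MOPS-buffered RPMI 1640, pH 7.0. Test agent given as twofold serial dilutions in 20% DMSO-saline, duplicate wells. 35°C for 48 h. Growth read as OD530 before and after incubation. Percent inhibition scored at the highest test concentration.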

Candida albicans [8] = experiment: Antifungal activity against Fluconazole resistant Candida albicans isolate 17 at 187.7 uM after 48 hrs by CLSI method; format: functional, organism-based; in short: as §2
Cryptococcus neoformans [9] = experiment: Antifungal activity against Cryptococcus neoformans ATCC 66031 at 187.7 uM after 72 hrs by CLSI method; format: functional, organism-based
In short: (§3)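 SD broth replaced RPMI because growth in RPMI was poor; other CLSI conditions were kept. Inoculum was 1.5 × 10³ CFU/ml from colonies on SD agar, checked by plating. Twofold serial dilutions (11 concentrations) in 20% DMSO-saline were tested in duplicate. OD530 was read before and after incubation at 35°C for 72 h. Percent growth gave IC50; the MIC is the lowest concentration with no detectable growth.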

Candida albicans [10] = experiment: Antifungal activity against Fluconazole resistant Candida albicans isolate 17 at 168.9 uM after 48 hrs by CLSI method; format: functional, organism-based; in short: as §2
Nakaseomyces glabratus [11] = experiment: Antifungal activity against Candida glabrata ATCC 90030 at 168.9 uM after 48 hrs by CLSI method; format: functional, organism-based; in short: as §1
Trichophyton rubrum [12] = experiment: Antifungal activity against Trichophyton rubrum ATCC MYA-4438 at 168.9 uM after 5 days by CLSI method; format: functional, organism-based
Aspergillus flavus [13] = experiment: Antifungal activity against Aspergillus flavus ATCC 204304 at 168.9 uM after 48 hrs by CLSI method; format: functional, organism-based
[14] = system: Trichophyton mentagrophytes; experiment: Antifungal activity against Trichophyton mentagrophytes ATCC 9533 at 168.9 uM after 5 days by CLSI method; format: functional, organism-based
Candida albicans [15] = experiment: Antifungal activity against Candida albicans ATCC 90028 at 168.9 uM after 48 hrs by CLSI method; format: functional, organism-based; in short: as §1
Aspergillus flavus [16] = experiment: Antifungal activity against Aspergillus flavus ATCC 204304 at 169.8 uM after 48 hrs by CLSI method; format: functional, organism-based
Cryptococcus neoformans [17] = experiment: Antifungal activity against Cryptococcus neoformans ATCC 90113 at 169.8 uM after 72 hrs by CLSI method; format: functional, organism-based; in short: as §3
Mus musculus = experiment: Toxicity in mouse up to 34 umol/kg/day, ip for 3 days; format: organism-based; conditions: in vivo, 72 h
Nakaseomyces glabratus [18] = experiment: Antifungal activity against Candida glabrata ATCC 90030 at 169.8 uM after 48 hrs by CLSI method; format: functional, organism-based; in short: as §1
Aspergillus niger [19] = experiment: Antifungal activity against Aspergillus niger ATCC 16404 at 169.8 uM after 48 hrs by CLSI method; format: functional, organism-based
Candida albicans [20] = experiment: Antifungal activity against Candida albicans ATCC 90028 at 169.8 uM after 48 hrs by CLSI method; format: functional, organism-based; in short: as §1
Aspergillus fumigatus [21] = experiment: Antifungal activity against Aspergillus fumigatus ATCC 204305 at 169.8 uM after 48 hrs by CLSI method; format: functional, organism-based
Trichophyton rubrum [22] = experiment: Antifungal activity against Trichophyton rubrum ATCC 10218 at 9.4 uM after 5 days by CLSI method; format: functional, organism-based
In short: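 Trichophyton growth scraped from 1–6-week potato dextrose slants and filtered through Miracloth. Inoculum 2.7 × 10⁴ CFU/ml (final) in 5% Alamar blue-RPMI 1640 buffered with MOPS, pH 7.0. Duplicate twofold dilutions from 20% DMSO-saline. Incubated 35°C for 5 days. Fluorescence read at 544 nm excitation, 590 nm emission. Inhibition assessed at the highest test concentration.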

Pichia kudriavzevii = experiment: Antifungal activity against Candida krusei ATCC 6258 at 9.4 uM after 48 hrs by CLSI method; format: functional, organism-based; in short: as §2
Candida albicans [23] = experiment: Antifungal activity against Candida albicans ATCC 90028 at 9.4 uM after 48 hrs by CLSI method; format: functional, organism-based; in short: as §2
Candida albicans [24] = experiment: Antifungal activity against Candida albicans ATCC 200955 at 9.4 uM after 48 hrs by CLSI method; format: functional, organism-based; in short: as §2
Aspergillus niger [25] = experiment: Antifungal activity against Aspergillus niger ATCC 16404 at 9.4 uM after 48 hrs by CLSI method; format: functional, organism-based
In short: (§4)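 Aspergillus growth on 1–6-week potato dextrose slants scraped and Miracloth-filtered. Inoculum sized by OD630 curve to 2.7 × 10⁴ CFU/ml (final) in 5% Alamar blue-RPMI 1640 (MOPS, pH 7.0). Duplicate twofold dilutions from 20% DMSO-saline. 35°C for 48 h. Fluorescence 544/590 nm read before and after. Percent inhibition taken at the highest test concentration.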

Candida albicans [26] = experiment: Antifungal activity against Fluconazole resistant Candida albicans isolate 1 at 9.4 uM after 48 hrs by CLSI method; format: functional, organism-based; in short: as §2
Candida albicans [27] = experiment: Antifungal activity against Candida albicans ATCC 32354 at 9.4 uM after 48 hrs by CLSI method; format: functional, organism-based; in short: as §2
Candida albicans [28] = experiment: Antifungal activity against Candida albicans ATCC 14053 at 9.4 uM after 48 hrs by CLSI method; format: functional, organism-based; in short: as §2
Aspergillus flavus [29] = experiment: Antifungal activity against Aspergillus flavus ATCC 204304 at 9.4 uM after 48 hrs by CLSI method; format: functional, organism-based; in short: as §4

Measured: Activity

CCCCCCCCCC#CCCCCC(=O)O
inactive: Cryptococcus neoformans [1] | Candida parapsilosis | Candida albicans [2] | Candida albicans [3]

CCCCCCCCCCC#CCCCCC(=O)O
inactive: Aspergillus flavus [4] | Aspergillus fumigatus [5] | Candida albicans [6] | Candida albicans [7] | Candida albicans [8] | Cryptococcus neoformans [9]

CCCCCC#CCC#CCC#CCC#CCCCC(=O)O
inactive: Candida albicans [10] | Nakaseomyces glabratus [11] | Trichophyton rubrum [12] | Aspergillus flavus [13] | [14] | Candida albicans [15]

CCCCCCCCCCCCC#CCCCCC(=O)O [6-NONADECYNOIC ACID]
inactive: Aspergillus flavus [16] | Cryptococcus neoformans [17] | Nakaseomyces glabratus [18] | Aspergillus niger [19] | Candida albicans [20] | Aspergillus fumigatus [21]
Non-toxic: Mus musculus

CC(=O)N1CCN(c2ccc(OCC3COC(Cn4ccnc4)(c4ccc(Cl)cc4Cl)O3)cc2)CC1 (configuration not stated) [KETOCONAZOLE]
inactive: Trichophyton rubrum [22] | Pichia kudriavzevii | Candida albicans [23] | Candida albicans [24] | Aspergillus niger [25] | Candida albicans [26] | Candida albicans [27] | Candida albicans [28] | Aspergillus flavus [29]
